# An excerpt weighted towards active compounds, which were near 2.6% of everything screened.
# MITF act: activators of MITF-driven TRPM1 promoter reporter, primary screen, cell-based, SK-MEL-5, luciferase, single point | activation, % at 12.5 µM | SK-MEL-5 TRPM1-promoter luciferase, 24 h; % of positive control, neutral wells = 0 | 0.75% of 300,000 active;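 active = mean activation of at least 80% with every replicate also reaching 80%; inconclusive = mean reaches 80% but some replicate falls short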;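 note: 0% = neutral control wells and 100% = parthenolide positive control wells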
# Vif inh: HIV Vif self-association inhibitors, primary screen, imaging, HEK293T, single point. HEK293T cells, Vif self-association by quenched fluorescence, 24 h. inhibition, % at 7.49 µM. 0.35% of 340,000 active. AID 602346, 2012; in the data active = inhibition above about 50%, passing the limit was not always enough; inconclusive = no clear call, values can overlap the other calls; inactive = below about 31%
# esBAF inh: Bmi1 luciferase reporter increase in mESCs, primary screen, esBAF inhibitor project, mouse ES cells, Bmi1 luciferase knock-in, single point. 24 h; 100% = twice the neutral-well signal. reporter increase, % at 12.5 µM. 2% of 350,000 active. AID 602393, 2012; in the data active = activation above about 40%; inconclusive = no clear call, values can overlap the other calls;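 note: 0% = median of the plate's neutral control wells and 100% = double that signal; a rise in the Bmi1 reporter signal indicates esBAF inhibition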
# Wnt bcat act: Wnt/beta-catenin pathway activators, primary screen, cell-based, plate reader, single point | Wnt/beta-catenin reporter cell assay, activator | activation, % at 9.35 µM | 1.2% of 300,000 active | AID 743398, 2014; in the data active = activation above about 30%, passing the limit was not always enough; inconclusive = no clear call, values can overlap the other calls;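 note: 0% = neutral control wells and 100% = positive control wells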
# XiGFP reactiv: activators of inactive X chromosome reactivation, primary screen, imaging, XiGFP fibroblasts, GFP high-content imaging, set 2 | XiGFP mouse fibroblasts, % GFP-positive cells imaging, 3 d; cells co-treated with 5-aza-dC sensitizer; scaled so ellipticine positive control = 100% | activation, % at 7.58 µM | 0.055% of 360,000 active | AID 743238, 2013;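 active = mean normalized replicate activation at least 10% and every replicate at or above 10%; inconclusive = only one of the two criteria met; inactive = mean below 10% and not all replicates reach 10%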;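 note: 0% = median of on-plate neutral control wells and 100% = ellipticine 6 µM median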
#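 Schedule: 3 d treatment, 15 min room-temperature fixation; system: 68-5-11 XiGFP fibroblast line; buffer or medium: DMEM plus 5-aza-dC sensitizer; control set: ellipticine 6 µM positive control; compound: one concentration, pinned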
# The depositor's hits bear a star; ? = inconclusive; nt = no result shown.
SMILES,MITF act,Vif inh,esBAF inh,Wnt bcat act,XiGFP reactiv
Cc1ccc(N2CSC3=C(C#N)C(c4cccs4)CC(=O)N3C2)cc1 (configuration not stated),10.2,-0.1,54.4*,-3.2,0.2
COc1ccc2c3c([nH]c2c1)[C@@H](CO)N(C(=O)c1ccc(F)cc1)CC31CCN(Cc2cccnc2)CC1,nt,nt,nt,nt,0.0
COCC(=O)N1[C@H](CO)[C@H](c2ccccc2)C12CN(C(=O)NC1CCCC1)C2,nt,nt,nt,nt,0.2
CCN(CC(=O)NCc1ccc(F)cc1)C(=O)c1ccc(COc2ccccc2)cc1,45.1,-8.6,56.7*,0.0,0.0
Cc1ccc(/C=N/Nc2nc3ccccc3[nH]2)s1,40.0,-9.1,nt,156.4*,0.1
CC1CCCC(NC(=O)c2cccs2)C1C (configuration not stated),20.0,9.4,42.6*,2.7,0.1
CCCc1cc(=O)oc2cc(OCc3ccc(C(=O)O)o3)ccc12,18.3,-4.8,19.6,3.0,0.0
Cc1cccc(Nc2nc(-c3ccc(F)c(C)c3)cs2)n1,66.2,-0.9,57.6*,45.7*,0.0
COCC(=O)Nc1ccc2c(c1)[C@@H]1C[C@@H](CC(=O)NC3CCCC3)O[C@@H](CO)[C@@H]1O2,nt,nt,3.6,nt,0.2
Cc1cc(-c2csc(NC(=O)C3=COCCO3)n2)c(C)n1C,19.2,-12.1,-4.4,-2.4,0.0
O=c1cc(-c2ccc(C(F)(F)F)cc2)oc2ccccc12,13.9,-3.8,14.4,1.7,0.0
O=C(Cc1ccc(Br)cc1)N1CCN(c2ccccc2O)CC1,60.6,-8.5,50.1*,10.7,nt
Cc1cc(C)n(CC(O)COc2ccc(Cl)cc2Cl)n1 (configuration not stated),nt,3.3,52.3*,5.2,0.1
Fc1cc(F)c2nc(N3CCCCC3)sc2c1,45.8,1.0,66.2*,20.6,nt
Cc1cccc(C)c1NC(=O)CNC(=O)Cc1c[nH]c2ccccc12,-10.8,-12.2,3.9,-1.1,0.0
O=C(Nc1cccc2ccccc12)c1ccccc1Cl,5.1,4.3,7.8,1.2,0.0
O=C(COc1ccc(Cl)cc1Cl)NC(=O)N1CCCCC1,95.0*,22.7,59.1*,nt,nt
COc1ccc(O)c(-c2cc(-c3ccccc3Cl)[nH]n2)c1,nt,-5.9,73.7*,12.9,-0.1
O=C(COc1ccc(Cl)cc1Br)NC(=O)NC1CCCC1,152.2*,-2.2,72.1*,54.2*,0.0
CCOC(=O)c1sc(Nc2nc3c(OC)cccc3s2)nc1C,0.6,-13.3,67.4*,nt,nt
Cc1ccc(NC(=O)Nc2nnc(-c3ccccc3F)s2)cc1,47.9,-19.8,nt,32.6*,0.0
Nc1ccc(N=Nc2ccccc2)c(N)n1,94.4*,-5.6,30.4,13.4,0.5
COc1cccc(S(=O)(=O)Nc2ccc3c(c2)OC[C@@H](C)N(Cc2ccccc2F)C[C@H](C)[C@H](OC)CN(C)C3=O)c1,nt,nt,1.4,nt,0.3
O=C(NCC[C@@H]1CC[C@H](NS(=O)(=O)c2ccc(Oc3ccccc3)cc2)[C@H](CO)O1)C1CC1,nt,nt,13.0,nt,-0.3
Cc1oc(-c2ccoc2)nc1CN(CC1CCC(=O)N1)C(C)C (configuration not stated),7.0,-2.6,-1.5,-0.9,0.1
SMILES,MITF act,Vif inh,esBAF inh,Wnt bcat act,XiGFP reactiv
COc1cc(/C=C/C(=O)OCC(=O)NCCc2ccccc2)cc(OC)c1OC,1.8,0.5,nt,41.3*,0.0
COc1ccc(C/C(N)=N/OC(=O)c2cccs2)cc1,6.3,-1.0,nt,0.9,-0.1
C[C@H](CO)N1C[C@H](C)[C@H](CN(C)C(=O)Nc2ccc(F)cc2)Oc2ccc(NC(=O)CCN3CCOCC3)cc2C1=O,nt,nt,0.3,nt,0.0
COc1cc(-c2nc(-c3ccccn3)no2)cc(OC)c1OC,62.7,27.1,50.2*,nt,nt
CCCCn1c(O)c(/C=C/C=C/C=Nc2ccccc2)sc1=S,-1.4,-2.5,nt,-0.1,0.3
C[C@@H]1CN([C@@H](C)CO)C(=O)c2cc(NS(=O)(=O)c3cccs3)ccc2O[C@@H](C)CCCCO[C@@H]1CN(C)S(=O)(=O)c1ccc(F)cc1,nt,nt,6.9,nt,-0.1
CO[C@H](CN(C)C(=O)c1ccc2c(c1)OCO2)[C@H](C)CN([C@H](C)CO)S(=O)(=O)c1ccc(C)cc1,nt,nt,-2.4,nt,0.1
CC1(N2CCCCC2)C(=O)c2ccccc2C1=O,-3.2,-16.8,nt,-1.6,0.0
CCc1ccc(N2C(=O)Cc3c2nc(N)c(C#N)c3N)cc1,29.2,2.2,53.3*,14.8,nt
CCN1C(=O)/C(=C2/Sc3ccccc3N2CC)SC1=S,6.6,-3.8,-0.6,-0.9,2.8
CC(C)n1c(CNC(=O)c2ccccc2F)nnc1SCC(=O)NC1CCCCC1,8.4,53.5*,-10.5,-3.2,0.0
CC(=O)NC12CC3CC(C1)CC(C(=O)Nc1nc4ccc(F)cc4s1)(C3)C2,4.9,-22.2,44.7*,5.8,0.0
c1ccc(-c2cc3nc(NCc4cccs4)ccn3n2)cc1,nt,-6.1,66.8*,5.5,0.1
O=C(N/N=C/c1cc(Br)c(O)c(Br)c1O)c1ccc2c(c1)OCCO2,30.9,5.6,43.4*,8.6,0.1
Cc1noc(C)c1CSc1nc2ccccc2s1,nt,10.1,2.9,-1.1,nt
O=C(NNC(=S)Nc1cccc(Cl)c1)c1ccccc1,33.3,-4.1,?,17.5,0.0
COC(=O)C[C@H]1CC[C@H]2[C@H](COc3ccc(NS(=O)(=O)c4ccc(F)cc4)cc3C(=O)N2C)O1,nt,nt,5.4,nt,0.4
CCNC(=S)Nc1ccc2c(c1)oc1ccccc12,?,-5.9,63.3*,38.4*,0.8
CCSc1nnc(NC(=O)c2ccc3nc[nH]c3c2)s1,31.6,4.2,90.7*,-3.5,0.3
Cc1ccc(Nc2nc(N)nc(COC(=O)C3=COCCO3)n2)cc1,95.0*,7.2,36.8,?,?
N#C/C(=C\c1cn(Cc2ccccc2)c2ccccc12)C(=O)NCc1ccco1,21.2,25.3,nt,-0.5,0.5
O=C(N[C@@H]1C=C[C@@H](CC(=O)N2CCOCC2)O[C@@H]1CO)c1cccc(F)c1,nt,nt,1.1,nt,-0.2
COC(=O)c1ccc(NCc2cc(O)ccc2O)cc1O,11.5,85.1*,2.7,-24.6,0.4
Cc1c(C(=O)NC(=S)NCC(C)C)oc2ccccc12,90.1*,6.6,nt,14.3,0.0
Cc1nc2ccccc2c(=O)n1/N=C/c1ccc(N(C)C)cc1,18.7,7.6,-2.5,0.2,nt
COc1ccc(C(=O)Nc2cccc([N+](=O)[O-])c2)cc1Br,nt,74.5*,22.5,-2.4,nt

# Screens as filed in PubChem.
